Data taken from ChEMBL document CHEMBL4308828, “Fragment Based Optimization of Metabotropic Glutamate Receptor 2 (mGluR2) Positive Allosteric Modulators in the Absence of Structural Information” (J Med Chem, 2018).
pEC50: −log10 of the molar value.

Legend:
[1] = Intrinsic clearance in Wistar rat liver microsomes at 2.5 uM; assay type: ADME, Microsome
How it was run: (§1)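 Liver microsomes (0.5 mg/mL) of human, Wistar rat or NMRI mouse; compound 2.5 μM initial, incubated for various times. Intrinsic clearance (mL/min·g liver) taken as rate of compound consumption under first-order conditions, Clint = Vmax/KM or V/S when S ≪ KM.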

[2] = Intrinsic clearance in human liver microsomes at 2.5 uM; assay type: ADME, Microsome; how it was run: as §1
[3] = molecular target: Metabotropic glutamate receptor 2 (Homo sapiens, UniProt Q14416); test: Positive allosteric modulation of human mGluR2 expressed in human Chem1 cells assessed as increase in glutamate-induced intracellular calcium influx preincubated for 30 mins followed by glutamate addition by calcium-5 dye based fluorometric assay; assay type: functional, cell-based
How it was run: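 Chem-1 cells stably expressing human mGlu2, 30000 cells/well, overnight at 37 °C. Loaded with Calcium 5 dye (30 min, 37 °C) in buffer with GPT/pyruvate, washed, then compound or vehicle 30 min at 37 °C. Glutamate at EC5-EC20 added after 20 s baseline; fluorescence 485/525 nm read 40 s. ΔF/F from multiple wells; sigmoid fits give EC50, three independent experiments. Final DMSO 1%.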

[4] = Intrinsic clearance in NMRI mouse liver microsomes at 2.5 uM; assay type: ADME, Microsome; how it was run: as §1

Chain of Metabotropic glutamate receptor 2 (Q14416 whole entry): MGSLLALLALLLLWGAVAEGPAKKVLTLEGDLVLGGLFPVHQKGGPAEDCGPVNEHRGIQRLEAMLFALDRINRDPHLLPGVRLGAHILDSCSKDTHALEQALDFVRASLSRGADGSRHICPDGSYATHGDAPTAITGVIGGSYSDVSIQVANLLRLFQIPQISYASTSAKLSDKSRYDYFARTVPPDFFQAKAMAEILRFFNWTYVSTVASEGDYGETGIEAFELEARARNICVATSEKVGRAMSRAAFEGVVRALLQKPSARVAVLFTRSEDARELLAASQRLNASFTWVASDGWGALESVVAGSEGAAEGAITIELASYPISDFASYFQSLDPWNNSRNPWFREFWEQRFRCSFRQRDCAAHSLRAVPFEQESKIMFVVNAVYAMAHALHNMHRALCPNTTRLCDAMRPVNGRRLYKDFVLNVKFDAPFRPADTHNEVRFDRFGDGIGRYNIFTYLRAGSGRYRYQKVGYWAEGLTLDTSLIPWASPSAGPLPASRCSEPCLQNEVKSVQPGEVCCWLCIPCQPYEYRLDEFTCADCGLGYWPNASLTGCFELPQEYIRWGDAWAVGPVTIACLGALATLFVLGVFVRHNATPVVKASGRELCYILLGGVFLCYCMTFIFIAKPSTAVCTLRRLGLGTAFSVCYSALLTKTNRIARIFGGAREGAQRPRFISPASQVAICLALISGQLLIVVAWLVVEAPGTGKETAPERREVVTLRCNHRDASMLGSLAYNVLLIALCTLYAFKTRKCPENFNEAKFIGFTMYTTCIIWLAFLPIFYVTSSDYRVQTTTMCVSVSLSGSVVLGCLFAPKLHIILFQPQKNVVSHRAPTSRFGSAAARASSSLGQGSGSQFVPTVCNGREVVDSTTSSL

| Intrinsic clearance [1] [mL/min/g] | Intrinsic clearance [2] [mL/min/g] | pEC50 [3] | Intrinsic clearance [4] [mL/min/g] | Compound |
| --- | --- | --- | --- | --- |
| 0.5 | 0.4 | 7.15 | 5.7 | Fc1cc(Br)c2nnn(CC3CC3)c2c1 |
| 2.3 | 0.8 | 6.85 | 1.6 | Fc1cc(Cl)ccc1-c1ccc(Cn2nnc3ccccc32)nc1 |
| 0.8 | 1.8 | 6.40 | 8.3 | COc1cccc2c1nnn2CC1CC1 |
| 6.4 | 0.9 | 7.15 | 2.3 | Fc1ccc(-c2ccc(Cn3nnc4ccccc43)cc2)c(F)c1 |
|  |  | 6.68 |  | Brc1ccc(Cn2nnc3c(Br)cccc32)cn1 |
| 1.8 | 0.2 | 7.19 | 1.7 | Fc1ccccc1Cn1nnc2c(Br)cccc21 |
| 4.4 | 9.5 | 7.22 | 8.3 | CCCCn1nnc2c(Br)cccc21 |
| 2.3 | 0.6 | 7.30 | 15.3 | Brc1cc(Br)c2nnn(CC3CC3)c2c1 |
| 1.2 | 7.9 | 5.52 | 1 | c1ccc(Cn2nnc3ccccc32)cc1 |
| 0.5 | 0 | 7.43 | 0.4 | FC(F)(F)c1ccc(-c2ccc(Cn3nnc4ccccc43)cc2)c(Cl)c1 |
| 1.1 | 0.5 | 7.22 | 11.4 | Clc1cc(Br)c2nnn(CC3CC3)c2c1 |
| 3.8 | 0.5 | 7.64 | 1.3 | Fc1cc(Cl)ccc1Cn1nnc2c(Br)cccc21 |
| 0.8 | 4.7 | 6.57 | 7.7 | CCCn1nnc2c(Br)cccc21 |
|  |  | 6.21 |  | N#Cc1cccc2c1nnn2CC1CC1 |
| 1 | 1.2 | 7.82 | 1 | Fc1ccc(Cn2nnc3c(Br)cccc32)cc1 |
| 2.2 | 0.4 | 7.85 | 2.6 | Brc1ccc(Cn2nnc3c(Br)cccc32)cc1 |
| 1 | 0.2 | 7.15 | 3.8 | Clc1ccc(-c2ccc(Cn3nnc4ccccc43)cn2)cc1 |
| 12.6 | 7.9 | 6.81 | 11.4 | c1ccc(-c2ccc(Cn3nnc4ccccc43)cc2)cc1 |
| 1.3 | 0.4 | 7.55 | 1.1 | Fc1cc(Cl)ccc1-c1ccc(Cn2nnc3ccccc32)cc1 |
|  |  | 6.14 |  | COc1cc(Br)c2nnn(CC3CC3)c2c1 |

The next lines start with the compound.

| Compound | Intrinsic clearance [1] [mL/min/g] | Intrinsic clearance [2] [mL/min/g] | pEC50 [3] | Intrinsic clearance [4] [mL/min/g] |
| --- | --- | --- | --- | --- |
| Fc1ccc(-c2ccc(Cn3nnc4ccccc43)cc2)c(Cl)c1 | 2.6 | 0.7 | 6.93 | 1.5 |
| Fc1cc(Cn2nnc3c(Br)cccc32)ccc1Cl | 3.1 | 0.4 | 7.74 | 2.2 |
| N#Cc1cccc2c1nnn2Cc1ccc(-c2ccc(Cl)cc2F)nc1 | 0.1 | 0.05 | 7.48 | 1.6 |
| Fc1cccc2c1nnn2CC1CC1 |  |  | 5.97 |  |
| Fc1ccc(Cn2nnc3c(Br)cccc32)c(Cl)c1 | 3.5 | 1.8 | 6.72 | 3 |
| CC(C)Cn1nnc2c(Br)cccc21 | 4 | 4.2 | 6.85 | 3.5 |
| Fc1ccccc1-c1ccc(Cn2nnc3ccccc32)cn1 |  |  | 6.22 |  |
| Brc1cccc2c1nnn2CC1CCC1 | 12 | 8.7 | 7.70 | 11.4 |
| FC(F)(F)c1cc(Br)c2nnn(CC3CC3)c2c1 | 0.2 | 0.1 | 6.85 | 7.7 |
| Brc1ccc(Cn2nnc3c(Br)cccc32)nc1 | 0.7 | 0.3 | 6.74 | 1.1 |
| Fc1cc(Cl)ccc1-c1ccc(Cn2nnc3c(C(F)(F)F)cccc32)cn1 | 0.2 | 0.04 | 7.89 | 0.1 |
| Clc1ccc(Cn2nnc3c(Br)cccc32)cc1 | 2.2 | 0.6 | 7.77 | 2 |
| Fc1ccc2nnn(Cc3ccc(-c4ccc(Cl)cc4F)nc3)c2c1 | 1 | 0.1 | 7.07 | 2.2 |
| Brc1cccc2c1nnn2Cc1ccccc1 | 2 | 4.7 | 7.10 | 2.3 |
| Clc1ccc(Cn2nnc3c(Br)cccc32)cn1 |  |  | 6.54 |  |
| Clc1ccc(-c2ccc(Cn3nnc4ccccc43)cc2)c(Cl)c1 | 1.4 | 0.6 | 7.10 | 1.3 |
| Clc1cccc2c1nnn2CC1CC1 | 0.5 | 4.2 | 7.05 | 5.7 |
| Fc1cc(C(F)(F)F)ccc1-c1ccc(Cn2nnc3ccccc32)cc1 | 0.4 | 0.1 | 7.54 | 1.2 |
| Fc1cccc(Cn2nnc3c(Br)cccc32)c1 | 1.6 | 1.8 | 7.74 | 1.3 |
| CCn1nnc2c(Br)cccc21 |  |  | 5.65 |  |
| Fc1cc(Cl)ccc1-c1ccc(Cn2nnc3c(F)cccc32)cn1 | 0.6 | 0.1 | 7.57 | 2.2 |
| Cn1nnc2c(Br)cccc21 |  |  | < 5.30 |  |
| Brc1cccc2c1nnn2CC1CCCC1 | 14.6 | 7.9 | 7.52 | 11.4 |
